CHOP inhibitor = inhibitors of CHOP induction in ER stress response; CHO-K1 CHOP-promoter luciferase, tunicamycin-induced, 15-18 h; inhibition, % at 10 µM; hit rate 3.8% among 220,000;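 active means compounds that reduced the stress-induced luciferase reporter signal by more than about 70% of percent inhibition, limit read from the data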
Tb MetRS inh = blocks T. brucei methionyl-tRNA synthetase activity; purified T. brucei MetRS, ATP depletion, Kinase-Glo luminescence; inhibition, % at 11.9 µM; hit rate 0.4% among 360,000;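 active means inhibition above a per-plate cutoff of the control wells' mean inhibition plus 3 SD, cut at about 5.5% in these data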
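Dosing: 11.9 µM single point; system: parasite MetRS enzyme; technique: luminescence of leftover ATP; times: 15 min enzyme-compound preincubation, 2 h reaction, 10 min detection, 25 °C; replicates: each compound tested once; read-out basis: percent inhibition relative to median high and low control wells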
V-ATPase pH = regulators of yeast V-ATPase proton transport; S. cerevisiae, pHLuorin cytosolic pH fluorescence; AID 504577; response, % at 10 µM; hit rate 0.37% among 350,000; in the data active means response mostly above about 7.3%, no sharp cut-off; inactive means mostly below about 5.4%; further: actives read high
UPR CHOP act = apoptotic UPR (CHOP) activation. CHO-CHOP luciferase reporter, luminescence; percent of tunicamycin response over DMSO baseline. activation, % at 10 µM. hit rate 0.34% among 330,000. AID 449763;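 active means at 10 µM dose, activation of 40% or more, normalized to positive control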
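measured by = luciferase luminescence | assay system = CHO-CHOP cells, stable luciferase reporter of PERK-eIF2a-CHOP signalling | amount = 500 reporter cells seeded per well | timing = 6 h compound exposure at 37 °C after overnight seeding | controls = positive tunicamycin 10 µg/mL, negative DMSO alone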
UPR XBP1 act = activators of adaptive arm of unfolded protein response (XBP1). CHO-XBP1 luciferase reporter, IRE1-XBP1 UPR activation, luminescence; percent of tunicamycin response, DMSO as zero. activation, % at 20 µM. hit rate 0.33% among 330,000. AID 463104;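 active means versus positive control, 20 µM dose yields 30% or more activation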
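Material: CHO-XBP1 cells stably carrying IRE1-XBP1-driven luciferase reporter | Medium: F12 with 10% serum | Compound dosing: 20 µM single concentration, DMSO 1% | Incubation: Overnight seeding at 37 °C, 6 h compound treatment at 37 °C | Detection: Steady-Glo luminescence read | Read-out basis: % activation of reporter signal versus tunicamycin and DMSO controls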
TbMetRS confirm = Trypanosoma brucei MetRS inhibition confirmed. shares compounds with Tb MetRS inh. T. brucei MetRS enzyme, luminescence (ATP depletion). inhibition, % at 11.9 µM. hit rate 93% among 1,400. AID 624412; in the data active means inhibition above about 7%
Jurkat tox = Jurkat T cell cytotoxicity for MetRS hits; Jurkat cells viability, ATP luminescence; AID 624413; hit rate 12% among 1,400; shares compounds with Tb MetRS inh; inhibition, % at 8.3 µM; in the data active means inhibition above about 15%
TbMetRS FP orth = inhibits T. brucei methionyl tRNA synthetase in orthogonal FP test | shares compounds with Tb MetRS inh | purified T. brucei MetRS, fluorescence polarization | inhibition, % at 11.9 µM | hit rate 44% among 1,400; in the data active means inhibition above about 17%
Numbers stand for hits; . = inactive; / = no result shown; ! = not confirmed by another sample. Only a selection was taken, and hits are over-represented in it overall.

SMILES	CHOP inhibitor	Tb MetRS inh	V-ATPase pH	UPR CHOP act	UPR XBP1 act	TbMetRS confirm	Jurkat tox	TbMetRS FP orth
Cc1ccc(NC(=O)CN2CC(C)SC2=NC2CCCCC2)cc1 (stereo not drawn)	/	12!	.	.	.	25	.	.
CC(=O)c1cccc(NC(=O)CSc2nnc(C(C)N(C)C)n2Cc2ccccc2)c1 (stereo not drawn)	/	5.6	.	.	.	.	.	.
O=C(Cn1cnnn1)NCCc1ccc(Cl)cc1Cl	/	9.4	.	.	.	18	.	.
Cc1ccc(C(C)n2cc(C(=O)NCc3ccccn3)nn2)cc1 (stereo not drawn)	.	.	.	.	.	/	/	/
C[n+]1nc(Nc2ccccc2)sc1-c1ccc(C(=O)O)cc1	.	/	/	/	/	/	/	/
Clc1ccc2[nH]c3c(NCCCN4CCOCC4)ncnc3c2c1	.	45	.	.	.	56	.	48
Nc1n[nH]c(N)c1N=Nc1ccc(Cl)cc1Cl	.	9.7	.	.	.	22.2	19.2	35.9
Oc1ccc(Cl)cc1CNc1cnc2ccccc2c1	/	13	.	.	.	14	30	.
O=c1c2cc(Cl)ccc2[nH]c(=S)n1Cc1ccco1	.	8.1	.	.	.	12.6	.	.
O=C1CC(c2nc3ccccc3[nH]2)CN1c1cccc(C(F)(F)F)c1 (stereo not drawn)	.	21	.	.	.	27	.	.
CNc1cc(C)nc(-n2nc(C)cc2C)n1	.	.	.	.	.	/	/	/
Cc1cc(C=C2C(=O)c3ccccc3C2=O)c(C)n1-c1ccc(C(=O)O)cc1	.	.	.	.	.	/	/	/
C[C@H](O)[C@@H]1CN2CCc3c([nH]c4ccccc34)[C@@H]2C[C@@H]1N(C)Cc1cc(Cl)cc(Cl)c1	/	34	.	/	/	71	.	37
CCOc1ccccc1N(CC(=O)NC(C)(C)C)C(=O)CCC(=O)Nc1nccs1	/	.	.	.	.	/	/	/
COc1ccc(NC(=O)CN(C)C(=O)CCSc2ccc(F)cc2)cc1	/	8.7	.	.	.	32.7	.	.
COc1ccc(Cc2c(C(C)(C)C)nc3c(C)cc(Br)cn23)c(C)c1	/	.	/	/	/	/	/	/
CN1CCCN(S(=O)(=O)c2ccc(Cl)c(Cl)c2)CC1	.	.	.	/	/	/	/	/
O=C(Nc1ccon1)c1ccc(N2CCCCC2)c([N+](=O)[O-])c1	.	.	.	.	.	/	/	/
O=C(Nc1ccc(-c2nc3ccccc3[nH]2)cc1)c1ccco1	.	.	.	.	.	/	/	/
CCOc1ccc(CSCCNC(=S)Nc2ccccc2)cc1	.	14	.	.	.	25	16	.
CN(c1cccc(Cl)c1)S(=O)(=O)c1cccc(C(=O)Nc2nc3ccccc3[nH]2)c1	.	33.0	.	.	.	44.1	67.9	21.9
Cc1[nH]c2ccc(Br)cc2c(=O)c1CN1CCCCCC1	/	60	.	.	.	82	.	52
CN(CC(=O)Nc1cccc(F)c1)C(=O)CCSc1ccc(F)cc1	/	14.7	.	.	.	42.5	.	19.5
CN(C)c1ccc(NC(=O)Cn2cc3c(n2)CCCC3)cc1	.	16	.	.	.	16	21	.
Cc1ccc(NC(=O)C(C)c2cccc(C(=O)c3ccccc3)c2)cc1O (stereo not drawn)	.	84	.	.	.	99	33	78
SMILES	CHOP inhibitor	Tb MetRS inh	V-ATPase pH	UPR CHOP act	UPR XBP1 act	TbMetRS confirm	Jurkat tox	TbMetRS FP orth
CN(C)S(=O)(=O)c1cccc(NC(=O)C2Cc3ccccc3CN2C(=O)c2ccco2)c1 (stereo not drawn)	/	.	.	.	.	/	/	/
CC(C)CNC(=O)c1cccc(NC(=O)Cc2ccc(Cl)cc2)c1	.	.	.	.	.	/	/	/
COc1cccc(N2CCN(c3ncnc4c3[nH]c3ccc(F)cc34)CC2C)c1 (stereo not drawn)	/	8.5	/	.	.	12	95	.
CCc1nc(NC(=O)c2sc(C)nc2C)sc1C(=O)OC	/	.	.	.	.	/	/	/
CC1CC(C)CN(S(=O)(=O)c2ccc3c(c2)CC(=O)N3)C1 (stereo not drawn)	/	.	.	.	.	/	/	/
CCN1CCCC1CNc1ncnc2c1[nH]c1ccc(Cl)cc12 (stereo not drawn)	.	38	.	.	.	59	.	36
CCN(CC)C(=O)c1ccc(Oc2ccc([N+](=O)[O-])cc2Cl)cc1	.	5.9	.	.	.	13.4	.	.
COc1cccc(CNC(=O)CSc2nc3ccc(C)cc3[nH]2)c1	/	5.8	.	.	.	20	.	.
COCCN(C(=O)COC(=O)CCOc1ccccc1C)c1c(N)n(Cc2ccccc2)c(=O)[nH]c1=O	/	.	.	.	.	/	/	/
Cc1nc(SCC(=O)NCc2ccccc2)c2c(=O)n(C)c(=O)n(C)c2n1	.	5.6	.	.	.	.	.	.
O=C(CCN(CCO)Cc1ccccc1)Nc1ccc(Br)cc1	.	20.2	.	.	.	39.7	.	.
COCCNc1ncnc2c1[nH]c1ccccc12	.	59.0	.	.	.	77.0	.	42.0
c1ccc(CNc2nc(NCCc3ccncc3)c3sccc3n2)cc1	/	12	/	/	/	33	.	19
CCc1cccc(NC(=O)Cn2c(=O)oc3cc(S(=O)(=O)N4CCOCC4)ccc32)c1	.	7.0	.	.	.	11.8	.	.
CC(C)n1c(NCc2cc(Cl)ccc2O)nc2ccccc21	.	.	.	.	.	/	/	/
CCc1ccc(NC(=O)Cn2c(=O)oc3cc(S(=O)(=O)N4CCOCC4)ccc32)cc1	.	14.6	.	.	.	11.7	.	.
Cc1[nH]c2ccc(Cl)cc2c(=O)c1CN1CCCC1	.	45	.	.	.	48	.	28
COc1cccc(CNC(=O)CSc2nnc3c(n2)[nH]c2ccc(C)cc23)c1	/	19	.	.	.	79	.	46
Cn1cccc1Cc1nnc(SCC(=O)Nc2cccc(F)c2)n1-c1ccc(F)cc1	.	.	.	.	.	/	/	/
COC(=O)c1ccc(S(=O)(=O)NC(C)(C)C)n1C	.	.	.	.	.	/	/	/
Cc1ccc(-n2nnnc2SCn2nnc3ccccc3c2=O)c(C)c1	.	.	.	.	.	/	/	/
O=C(CSc1nnc(-c2ccncc2)n1Cc1ccco1)Nc1ccccc1Cl	.	.	.	.	.	/	/	/
CCS(=O)(=O)N1CCN=C1SCc1cccnc1	.	.	.	.	.	/	/	/
COc1ccc(Nc2nc(S(=O)(=O)c3ccc(C)cc3)c(Cl)s2)cc1	.	.	.	.	.	/	/	/
CC(C)(C)c1ccc(C(=O)N2CCNCC2)cc1	.	.	.	.	.	/	/	/
CN(CC(=O)Nc1cccc(F)c1)C(=O)c1ccc(-c2ccc(Cl)cc2)o1	/	20.5	.	.	.	39.4	.	23.6

Compound activity deposited in PubChem by several laboratories.
